# Laboratory results taken from ChEMBL document CHEMBL4513216, “Probing the Open Global Health Chemical Diversity Library for Multistage-Active Starting Points for Next-Generation Antimalarials” (ACS Infect Dis, 2020).
# Test: Toxicity liver stage against HepG2, at 10uM
# Assay type: cell-based
# Set-up: test concentration 10 uM, cell line HepG2-A16-CD81EGFP
# Details: human, HepG2-A16-CD81EGFP cells; read-out: INHIBITION
# Outline: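 Uninfected HepG2-A16-CD81EGFP cells, 3 × 10^3 per well, 1536-well, plated on prespotted compound at 10 μM final, parasite-free screening media added to match infected plates; puromycin 10 μM positive, DMSO 0.5% negative; run in parallel with 48 h PbLuc assay at 37 °C, 5% CO2; viability by CellTiter-Glo luminescence, normalized to controls.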
row,Structure (SMILES),cytotoxicity at 10 µM
1,CC(=O)N1N=C(c2ccccc2)OC1C(=O)NCCc1ccc(Cl)cc1 (centres undefined),3.68%
2,O=C(c1ccccn1)N1CC(S(=O)(=O)c2ccc(Cl)cc2)C1,-12%
3,O=C(NC1CC1)N1CCCC2(CCNC2=O)C1 (centres undefined),3%
4,CC[C@@H]1N(Cc2cc(OC)cc(OC)c2)CCC[C@]12CCC(=O)N2C,11.8%
5,CCN(CC)Cc1nc2c(o1)CN(C(=O)c1ccc3ncccc3c1)C2,6.01%
6,Cc1cnc(N2C[C@@H]3[C@@H](C(=O)NC(C)C)CCS(=O)(=O)[C@@H]3C2)nc1,-130%
7,O=C(COC[C@@H]1CC[C@H]2[C@H](CCN2Cc2ccco2)O1)N1CCCC1,-161%
8,O=C1CC(c2ccc(C(=O)O)cc2)c2ncn(-c3ccccc3F)c2N1 (centres undefined),-3.51%
9,CC1CCc2nn(CCNC(=O)c3cccs3)c(=O)cc2C1 (centres undefined),17%
10,Cn1cncc1CN1CCOC(Cc2ccccc2)C1 (centres undefined),9.43%
11,COc1ccc(CN(C)[C@@H]2CN(C(=O)c3ccnn3C)C[C@H]2O)cc1,-13.5%
12,Cn1cccc1C(=O)COc1ccc(S(N)(=O)=O)cc1,12.4%
13,COc1cc(Br)c(CNc2ccn(CCC(N)=O)n2)cc1OC,-2.87%
14,Cc1nc2n(n1)CC(NCc1ccc(Cl)c3cccnc13)CC2 (centres undefined),-8.81%
15,CC(C)(C)n1ncc2c(=O)[nH]c(N3CCN(CC(F)F)CC3)nc21,-7.8%
16,NC(=O)C1CCN(CC(=O)NCCc2c(F)cccc2F)CC1,-7.14%
17,CCc1cnc(CN(C)C(=O)NC2CCN(c3ccccc3)C2)s1 (centres undefined),-2.12%
18,NC(=O)COc1ccc(C(=O)NCCc2ccco2)cc1,10.1%
19,CCOC(=O)N1CCN(C(=O)c2cc(-c3ccccc3F)on2)CC1,1.14%
20,CC(C)Cc1nnc(NCc2ccsc2)o1,-0.699%
21,CS(=O)(=O)CCC(=O)NC1CC(c2ccccc2Cl)C1 (centres undefined),-4.19%
22,CCOCCN1CCN(CC(O)c2ccc(C)c(C)c2)CC1 (centres undefined),-6.33%

row,Structure (SMILES),cytotoxicity at 10 µM
1,COCCNC(=O)Cn1cc(NC(=O)c2ccc(C(C)(C)C)cc2)cn1,-9.94%
2,Cc1ccc(C(=O)NCCCC2(C3OCCO3)CCOCC2)cc1C,1.48%
3,C[C@@H]1CN(C(=O)c2ccc(Br)cc2F)CC(C(N)=O)O1 (some centres undefined),-2.74%
4,CCOc1ccnc(N2CCN(C(=O)CCc3cnn(C)c3)CC2)n1,7.58%
5,COc1ccc(OC)c(CN(C)c2ncc(S(N)(=O)=O)s2)c1,5.8%
6,CCOC(=O)c1n[nH]cc1CN1CCOC(Cc2ccccc2)C1 (centres undefined),-5.35%
7,CN(C)C(=O)CCN1CC(c2ccccc2)(c2ccccc2)CCC1=O,0.284%
8,CCCn1cnnc1CNC(=O)CC1C(=O)NCCN1CC(C)(C)C (centres undefined),-0.798%
9,O=C(Nc1cccc2ccccc12)N1CCC(N2CCSCC2)CC1,-1.86%
10,Cc1c[nH]c(CN(C)C(=O)C(C)(C)NC(=O)c2cccs2)n1,3.08%
11,CCc1cc(C(=O)N2CCC3(CCCN(CC4CC4)C3=O)C2)cs1 (centres undefined),-164%
12,CCc1ccc2nc(C)cc(C(=O)NC3CCC(=O)N(C)C3)c2c1 (centres undefined),-5.85%
13,c1coc(-c2nc3c(c(N4CCCN5CCC[C@H]5C4)n2)CCNCC3)c1,-9.88%
14,Cc1ccc(NC2CCN(C(=O)c3sccc3C3CC3)CC2)nn1,-4.51%
15,CC(=O)NCc1ccc(C(=O)N2CCCC2c2c(C)nn(C)c2C)o1 (centres undefined),-11.3%
16,Cc1cc(C)n(CC2CCCN2C(=O)c2ccc3nncn3c2)n1 (centres undefined),2.01%
17,Cc1nc2ccccc2nc1CN1CCCC(Cn2cncn2)C1 (centres undefined),-4.57%
18,COc1cc(CNCC(O)c2ccccc2)cc2c1OCO2 (centres undefined),-13%
19,O=C1[C@H]2CN(Cc3ccccc3)C[C@H]2CN1CCN1CCCC1,-3.84%
20,CS(=O)(=O)NC[C@@H]1OC[C@H]2CN(Cc3ccccc3)CC[C@H]21,4.82%
21,Cc1ccc(NS(=O)(=O)C=c2[nH]c(=O)n3cccc3c2=O)cc1,-10.7%
22,Cc1cnc(C(=O)N2C[C@@H]3CC[C@H]2CN(c2cnccn2)C3)cn1,10.1%
